# Apaf-1 inh: inhibitors of human Apaf-1 apoptosome; reconstituted apoptosome caspase-3 activity, DEVD-Rh110 fluorescence; hit rate 0.71% among 330,000; O14727; inhibition, % at 20 µM; active = inhibition of at least 40% at 20 µM;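 also: plate controls were DMSO wells for no effect and DEVD-CHO caspase inhibitor wells for full effect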
#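 Assay system: Apoptosome proteins | Medium: pH 7.5 Hepes buffer with CHAPS, BSA, DTT | Also added: Cytochrome c and DEVD-Rh110 substrate | Times: 30 min plus 50 min, RT | Detection: Rhodamine 110 fluorescence at Ex 480/Em 540 nm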
# pPAFAH inh: inhibitors of human plasma PAF acetylhydrolase (pPAFAH) | recombinant pPAFAH, FP-rhodamine probe fluorescence polarization | inhibition, % at 3.39 µM | hit rate 1.5% among 330,000 | AID 463082;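 active = inhibition above the mean inhibition across the screen plus 3 SD, cut at about 25% in these data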;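 also: inhibitors block binding of the rhodamine activity-based probe so polarization drops; 0% = enzyme with DMSO and 100% = wells lacking pPAFAH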
# PAFAH1B3 FP inh: PAFAH1B3 (human) inhibition; Q15102; recombinant PAFAH1B3, FP-rhodamine probe, fluorescence polarization; inhibition, % at 3.39 µM; hit rate 0.28% among 340,000; AID 492972;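 active = inhibition above the screen-wide average of all tested compounds plus 3 SD, cut at about 25% in these data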;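 also: 0% = enzyme with DMSO only and 100% = wells lacking PAFAH1B3 protein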
# Target sequence (Q15102 whole entry, looked up): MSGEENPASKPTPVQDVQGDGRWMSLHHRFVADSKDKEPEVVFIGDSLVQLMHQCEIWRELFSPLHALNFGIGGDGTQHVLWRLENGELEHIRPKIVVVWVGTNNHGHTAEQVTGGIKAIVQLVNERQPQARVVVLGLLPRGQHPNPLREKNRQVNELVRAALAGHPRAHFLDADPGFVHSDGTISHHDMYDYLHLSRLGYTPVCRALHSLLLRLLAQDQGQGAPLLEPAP
# PREPL inh: human PREPL enzyme inhibition; recombinant PREPL, fluorescence polarization activity-based probe; inhibition, % at 5.96 µM; hit rate 0.68% among 320,000; AID 2751; in the data active = inhibition above about 43%;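 also: 0% = enzyme with DMSO and 100% = wells lacking enzyme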
# PAFAH1B2 inh: blocks human PAF acetylhydrolase 1b catalytic subunit 2 | hit rate 1.2% among 340,000 | AID 492953 | inhibition, % at 3.39 µM | P68402 | recombinant PAFAH1B2, FP-rhodamine activity probe, fluorescence polarization;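 active = inhibition above the mean of all tested compounds plus 3 SD, cut at about 24% in these data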;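 also: 0% = enzyme with DMSO and 100% = wells lacking PAFAH1B2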
# Target sequence (P68402 whole entry, looked up): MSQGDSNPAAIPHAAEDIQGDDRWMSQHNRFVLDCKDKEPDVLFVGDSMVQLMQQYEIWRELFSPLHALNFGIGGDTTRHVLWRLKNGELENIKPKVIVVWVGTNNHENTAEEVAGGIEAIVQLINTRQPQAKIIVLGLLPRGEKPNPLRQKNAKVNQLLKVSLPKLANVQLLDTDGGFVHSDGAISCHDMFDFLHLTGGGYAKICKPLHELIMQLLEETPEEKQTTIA
# PAFAH2 FP inh: PAFAH2 (human) inhibition | Q99487 | hit rate 0.99% among 340,000 | recombinant PAFAH2, FP-rhodamine activity probe, fluorescence polarization | inhibition, % at 3.39 µM;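 active = inhibition above the mean over all tested compounds plus 3 SD, cut at about 30% in these data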;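 also: inhibitors block probe labeling of enzyme so polarization drops; 0% = enzyme with DMSO and 100% = wells lacking PAFAH2 protein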
# PAFAH2 FP conf: PAFAH2 (human) inhibition, confirmed; recombinant PAFAH2, FP-rhodamine activity probe, fluorescence polarization; inhibition, % at 3.39 µM; AID 493030; shares compounds with PAFAH2 FP inh; hit rate 65% among 2,300;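 active = mean inhibition over three repeats above a set limit taken from the earlier primary screen, cut at about 30% in these data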;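 also: inhibitor blocks binding of rhodamine activity probe so polarization falls; 0% = enzyme with DMSO and 100% = wells lacking PAFAH2 protein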
# * marks the source's active call; other numbers are inactive results; / = not tested or not shown. A selection: hits, their analogues and other compounds. The true share with any hit is near 3.5%.
SMILES,Apaf-1 inh,pPAFAH inh,PAFAH1B3 FP inh,PREPL inh,PAFAH1B2 inh,PAFAH2 FP inh,PAFAH2 FP conf
CCCCn1c(N)c(N(CCOC)C(=O)c2ccc3c(c2)C(=O)N(c2cc(C)ccc2C)C3=O)c(=O)[nH]c1=O,-1.3,12.6,-0.9,1.6,5.5,-0.8,/
COCCN1CC(=O)N2C(c3cccc(OC)c3)c3[nH]c4ccccc4c3C[C@H]2C1=O (some centres undefined),6.8,-1.8,16.6,-4.8,12.8,25.6,/
COc1ccc(C(=O)OCC(=O)NCc2ccccc2)c(OC)c1OC,0.2,2.2,-2.5,3.7,2.0,56.8*,56.3*
CCCNC(=O)COC(=O)/C=C/c1cccc(F)c1,-6.3,6.2,2.9,-1.9,7.1,33.0*,19.7
CCC(=O)Nc1ccc(-n2nnnc2SCC(=O)NNC(=O)c2ccco2)cc1,-17.6,1.8,/,-2.2,/,/,/
CCNC(=O)COC(=O)C1CCN(S(=O)(=O)c2ccc3c(c2)OCCO3)CC1,0.1,8.4,4.6,-2.2,-0.8,3.0,/
CCOc1ccc(NC(=O)CC2C(=O)N(c3cccc(OC)c3)C(=O)N2CCOC)cc1 (centres undefined),-9.1,-0.1,-0.6,12.4,2.5,-3.9,/
Cc1ccc(S(=O)(=O)Nc2cc(=O)[nH]c(SCc3ccc(Cl)cc3)n2)cc1,/,-2.7,-6.8,-14.8,5.7,-12.2,/
Oc1ccc(NCc2ccc(OCc3ccccc3)cc2)cc1,/,/,-0.8,/,8.1,-0.7,/
CCOc1ncccc1C(=O)NNC(=O)c1cccc(S(=O)(=O)N2CCOCC2)c1,-11.4,-0.3,-1.3,16.6,3.5,-2.5,/
CCOc1cc(/C=C2/C(=N)N3C(=NC2=O)SN=C3S(=O)(=O)CC)ccc1OC(=O)c1ccco1,5.0,8.1,8.9,35.6,3.5,-1.9,/
CCOC(=O)c1cc(C(=O)OCC)c(=O)[nH]c1C,-3.7,1.7,8.1,7.0,0.0,-1.5,/
N#Cc1c(N2CCN(c3ccc(F)cc3)CC2)nc(N)c2c(N)nc3c(c12)CC(=O)N3C1CC1,/,/,3.8,/,4.9,3.0,/
CCCCn1c(N)c(N(CCOC)C(=O)c2cccc(N3C(=O)c4ccccc4C3=O)c2)c(=O)[nH]c1=O,-0.5,6.1,2.6,-1.0,-2.8,44.8*,-2.4
COc1ccc(C(=O)OCC(=O)Nc2cc(C)on2)c(OC)c1OC,-20.1,3.1,2.0,-1.5,2.4,67.6*,64.7*
CCCCCCOC(=O)c1ccc(N)cc1,-7.9,12.0,-3.8,-5.0,11.5,67.6*,61.1*
COC(=O)CCSc1cc(NCCOC(C)=O)c([N+](=O)[O-])c2nonc12,7.9,3.4,-9.2,-13.6,4.3,2.4,/
COc1cc(/C=C/C(=O)OCC(=O)NCc2ccco2)ccc1OC(F)F,2.6,7.5,6.6,4.1,5.3,39.4*,28.0
Nc1cc(C(F)(F)F)ccc1NCCc1ccccn1,2.8,7.3,5.1,7.0,6.1,63.6*,51.9*
COc1cccc(/C=C/C(=O)OCC(=O)NCc2ccco2)c1OC,-6.6,9.5,7.1,7.6,0.3,65.6*,53.2*
Nc1cc(C(=O)OCC(=O)Nc2cccc(S(=O)(=O)N3CCOCC3)c2)ccc1Cl,-1.4,6.8,1.8,13.3,-6.3,64.8*,57.6*
Cc1c(C(=O)OCC(=O)NC2CCCCC2)oc2ccccc12,-0.1,16.2,10.2,6.7,1.5,46.5*,48.0*
O=C(OCCC12CC3CC(CC(C3)C1)C2)c1ccc(NCc2cc(O)ccc2O)cc1,/,/,4.8,/,4.9,75.3*,66.2*
Nc1nnc(CC(=O)N/N=C/c2ccc(-c3ccccc3Cl)o2)s1,10.9,17.2,-1.3,1.1,-1.1,29.7*,23.3
CC1(C)C=Cc2cc(-c3coc4cc(O)cc(O)c4c3=O)cc(O)c2O1,-3.6,18.6,5.5,5.0,5.7,0.1,/
SMILES,Apaf-1 inh,pPAFAH inh,PAFAH1B3 FP inh,PREPL inh,PAFAH1B2 inh,PAFAH2 FP inh,PAFAH2 FP conf
O=C(COC(=O)c1c(F)cccc1Cl)NC1CCCC1,-10.3,2.6,-0.4,-8.4,1.0,37.1*,12.2
COc1cc(C(=O)OCC(=O)Nc2cccc(S(=O)(=O)N3CCOCC3)c2)ccc1OCC(C)C,13.4,4.1,4.9,4.0,-2.9,46.4*,43.7*
O=c1cc(C(F)(F)F)nc(SCc2cccc3ccccc23)[nH]1,-0.8,3.4,3.2,-5.0,9.3,50.9*,30.9*
Cc1occc1C(=O)OCC(=O)Nc1ccc(F)cc1,-1.2,7.1,4.7,-4.1,0.8,72.7*,61.8*
COc1ccc(C2CC(c3ccccc3)=NN2C(=O)COC(=O)c2cc(S(=O)(=O)N3CCOCC3)ccc2F)cc1 (centres undefined),9.2,2.4,-5.0,0.4,6.2,48.5*,50.5*
CC(=O)Nc1ccc(C(=O)OCC(=O)NC2CCCCCCC2)cc1,3.0,-10.1,16.1,18.0,8.2,79.0*,74.7*
CCOc1c(C)cnc2c1c(=O)n(Cc1c(F)cccc1Cl)c(=O)n2C,1.2,-0.6,4.0,2.4,-1.6,-8.7,/
COCCn1c(Cc2ccccc2)nnc1SCC(=O)NC1CCCCC1,11.4,-1.7,4.9,2.3,1.8,0.2,/
O=[N+]([O-])c1cc(Br)c(O)c(/C=N/Nc2nnnn2-c2cccc3ccccc23)c1,1.7,33.5*,20.8,-3.6,18.1,35.1*,23.6
C=CCOc1ccc(/C=C/C(=O)OCC(=O)NCc2cccs2)cc1,9.0,4.4,-1.5,1.5,-2.1,38.1*,41.0*
CC(=O)c1cccc(NC(=S)N2CCN(S(=O)(=O)c3ccc(F)cc3)CC2)c1,10.9,6.6,6.2,4.0,8.1,2.3,/
CN=c1scc(-c2cccs2)n1/N=C/c1ccccc1O,16.2,5.6,5.6,14.0,4.7,0.9,/
COc1ccc(-c2[nH]c(-c3ccc(C)cc3)nc2SCC(=O)Nc2nccs2)cc1,3.3,3.7,2.3,12.1,3.7,-7.1,/
O=C(COC(=O)/C=C/c1cccc(F)c1)NC(=O)NC1CCCC1,13.5,-4.4,5.5,23.4,4.8,19.3,/
O=C(COC(=O)/C=C/c1cccc(F)c1)NC1CCCC1,5.0,9.2,-0.4,12.2,-3.0,73.4*,67.4*
CCOc1ccc(NC(=O)NNC(=O)c2cc3ccccc3cc2O)cc1,1.6,23.6,25.3,4.0,10.9,5.0,/
COc1ccc2oc(C(=O)OCC(=O)NC3CCCCC3)c(C)c2c1,10.5,13.7,-5.4,16.7,2.4,63.7*,57.1*
CN(CC(=O)Nc1ccc(F)c(F)c1F)C(=O)CCc1nc2sc3c(c2c(=O)[nH]1)CCCC3,10.9,10.2,-1.7,8.8,4.2,10.1,/
O=C(NCc1ccncc1)C(=O)NCC1OCCN1S(=O)(=O)c1cc(F)ccc1F (centres undefined),3.2,7.0,-3.6,-5.5,-0.1,-0.7,/
CC(C)CC(C(=O)Nc1cccc(O)c1)N1C(=O)c2ccccc2C1=O (centres undefined),1.6,10.6,7.9,-4.1,-3.4,-2.2,/

# Screening results deposited in PubChem by several laboratories.
